Measurements: ChEMBL document CHEMBL1145814, “Antiretroviral activity of semisynthetic derivatives of glycopeptide antibiotics” (J Med Chem, 2003)
In brackets after ≈: the same amount, converted by molar mass.

Tests used:
[1] = tested on: Human immunodeficiency virus 1; assay: Effective concentration of compound required to protect human T-lymphocytic cells against the cytopathogenicity of HIV-1; format: functional, organism-based; conditions: Human immunodeficiency virus 1
Mus musculus [2] = species: Mus musculus; assay: Effective concentration of compound required to protect C3H/3T3 embryo murine fibroblasts against the MSV induced transformation; format: functional, organism-based; conditions: Mus musculus, C3H/3T3
Summary of the method: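 Monolayer murine embryo fibroblast C3H/3T3 cultures were infected with Moloney murine sarcoma virus at 75 focus-forming units and cultured with test compound. Transformation was examined microscopically on day 6 postinfection. EC50 is the concentration protecting cells against MSV-induced transformation by 50%.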

CCRF-CEM = assay: Inhibitory concentration against proliferation of human T-lymphocytic (CEM) cells; format: functional, cell-based; conditions: Homo sapiens, CCRF-CEM
Summary of the method: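 (5–7.5) × 10^4 cells per well were incubated with test compound at 37 °C in a humidified CO2 atmosphere. L1210 murine leukemia cells grew for 48 h, and CEM and Molt4/clone 8 human lymphocytes grew for 72 h. Cells were then counted with a Coulter counter. IC50 is the concentration inhibiting proliferation by 50%.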

Mus musculus [3] = species: Mus musculus; assay: Minimal inhibitory concentration required to cause a microscopic detectable alteration of C3H/3T3 embryo murine fibroblast cell morphology; format: functional
Summary of the method: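 Uninfected C3H/3T3 murine embryo fibroblast cultures were exposed to test compound and checked microscopically for changes in cell morphology. The MIC is the concentration causing a microscopically detectable alteration of morphology.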

[4] = tested on: Human immunodeficiency virus 2; assay: Concentration required to protect human T-lymphocytic cells against the cytopathogenicity of HIV-2; format: functional, organism-based; conditions: Human immunodeficiency virus 2

COC(=O)[C@H]1NC(=O)C2NC(=O)C(NC(=O)[C@@H]3NC(=O)[C@H]4NC(=O)[C@H](NC(=O)[C@H](N)c5ccc(O)c(c5)Oc5cc4cc(O)c5C)[C@H](O)c4ccc(cc4)Oc4cc3cc(c4O)Oc3ccc(cc3)[C@H]2O[C@@H]2C[C@@H](N)[C@@H](O)[C@@H](C)O2)c2ccc(O)c(c2)-c2c(O)cc(O)cc21
EC50 [1]: > 50 µM
EC50 (Mus musculus [2]): 52 µM
IC50 (CCRF-CEM): > 100 µM
MIC (Mus musculus [3]): > 100 µM
EC50 [4]: > 250 µM

CN[C@H](CC(C)C)C(=O)N[C@H]1C(=O)N[C@@H](CC(N)=O)C(=O)N[C@H]2C(=O)N[C@H]3C(=O)N[C@H](C(=O)N[C@H](C(=O)O)c4cc(O)cc(O)c4-c4cc3ccc4O)[C@H](O)c3ccc(c(Cl)c3)Oc3cc2cc(c3O[C@@H]2O[C@H](CO)[C@@H](O)[C@H](O)[C@H]2O[C@H]2C[C@](C)(NCc3ccc(-c4ccc(Cl)cc4)cc3)C(O)[C@H](C)O2)Oc2ccc(cc2Cl)[C@H]1O (some centres not stated) [listing 1 of 2 here]
EC50 (Mus musculus [2]): 7.7 µM

CN[C@H](CC(C)C)C(=O)N[C@H]1C(=O)N[C@@H](CC(N)=O)C(=O)N[C@H]2C(=O)N[C@H]3C(=O)N[C@H](C(=O)N[C@H](C(=O)O)c4cc(O)cc(O)c4-c4cc3ccc4O)[C@H](O)c3ccc(c(Cl)c3)Oc3cc2cc(c3O[C@@H]2O[C@H](CO)[C@@H](O)[C@H](O)[C@H]2O[C@H]2C[C@](C)(NCc3ccc(-c4ccc(Cl)cc4)cc3)C(O)[C@H](C)O2)Oc2ccc(cc2Cl)[C@H]1O (some centres not stated) [listing 2 of 2 here]
MIC (Mus musculus [3]): > 25 µM

CN[C@H](CC(C)C)C(=O)N[C@H]1C(=O)N[C@@H](CC(N)=O)C(=O)N[C@H]2C(=O)N[C@H]3C(=O)N[C@H](C(=O)N[C@H](C(=O)NCc4ccc(-c5ccc(Cl)cc5)cc4)c4cc(O)cc(O)c4-c4cc3ccc4O)[C@H](O)c3ccc(c(Cl)c3)Oc3cc2cc(c3O[C@@H]2O[C@H](CO)[C@@H](O)[C@H](O)[C@H]2O[C@H]2C[C@](C)(N)C(O)[C@H](C)O2)Oc2ccc(cc2Cl)[C@H]1O (some centres not stated) [listing 1 of 2 here]
EC50 (Mus musculus [2]): > 2 µM

CN[C@H](CC(C)C)C(=O)N[C@H]1C(=O)N[C@@H](CC(N)=O)C(=O)N[C@H]2C(=O)N[C@H]3C(=O)N[C@H](C(=O)N[C@H](C(=O)NCc4ccc(-c5ccc(Cl)cc5)cc4)c4cc(O)cc(O)c4-c4cc3ccc4O)[C@H](O)c3ccc(c(Cl)c3)Oc3cc2cc(c3O[C@@H]2O[C@H](CO)[C@@H](O)[C@H](O)[C@H]2O[C@H]2C[C@](C)(N)C(O)[C@H](C)O2)Oc2ccc(cc2Cl)[C@H]1O (some centres not stated) [listing 2 of 2 here]
MIC (Mus musculus [3]): 20 µM (≈ 33 µg/mL)

NC(=O)C[C@@H]1NC(=O)C(N)C(O)c2ccc(c(Cl)c2)Oc2cc3cc(c2O)Oc2ccc(cc2)C(O)C2NC(=O)C(NC(=O)C3NC1=O)c1ccc(O)c(c1)-c1c(O)cc(O)cc1[C@H](C(=O)O)NC2=O (some centres not stated)
EC50 [1]: 115 µM
EC50 (Mus musculus [2]): > 100 µM
IC50 (CCRF-CEM): > 250 µM
MIC (Mus musculus [3]): > 100 µM
EC50 [4]: > 250 µM

CC(C)CC(C(=O)NC1C(=O)NC(CC(N)=O)C(=O)NC2C(=O)NC3C(=O)NC(C(=O)N[C@@H](C(=O)O)c4cc(O)c(CN5CCN(Cc6ccc(-c7ccccc7)cc6)CC5)c(O)c4-c4cc3ccc4O)C(O)c3ccc(cc3)Oc3cc2cc(c3O)Oc2ccc(cc2Cl)C1O)N(C)C(=O)OC(C)(C)C (some centres not stated)
EC50 [1]: 4.5 µM
EC50 (Mus musculus [2]): 8.4 µM
IC50 (CCRF-CEM): > 100 µM
MIC (Mus musculus [3]): > 100 µM
EC50 [4]: 4.5 µM

CNC(=O)[C@@H]1NC(=O)C2NC(=O)C(NC(=O)C3NC(=O)C4NC(=O)C(Cc5ccc(c(Cl)c5)Oc5cc3cc(c5O)Oc3ccc(cc3Cl)C2O)NC(=O)C(NC(=O)OC(C)(C)C)c2ccc(O)c(c2)Oc2cc(O)cc4c2)c2ccc(O)c(c2)-c2c(O)cc(O)cc21 (some centres not stated)
EC50 [1]: 13 µM
EC50 (Mus musculus [2]): 11 µM
IC50 (CCRF-CEM): 229 µM
MIC (Mus musculus [3]): > 100 µM
EC50 [4]: 17 µM

CC(C)(C)OC(=O)NC1C(=O)NC2Cc3ccc(c(Cl)c3)Oc3cc4cc(c3O)Oc3ccc(cc3Cl)C(O)C3NC(=O)C(NC(=O)C4NC(=O)C(NC2=O)c2cc(O)cc(c2)Oc2cc1ccc2O)c1ccc(O)c(c1)-c1c(O)cc(O)cc1[C@H](C(=O)O)NC3=O (some centres not stated)
EC50 [1]: 13 µM
EC50 (Mus musculus [2]): 12 µM
IC50 (CCRF-CEM): > 250 µM
MIC (Mus musculus [3]): > 100 µM
EC50 [4]: 20 µM

O=C(NC1C(=O)NC2Cc3ccc(c(Cl)c3)Oc3cc4cc(c3O)Oc3ccc(cc3Cl)C(O)C3NC(=O)C(NC(=O)C4NC(=O)C(NC2=O)c2cc(O)cc(c2)Oc2cc1ccc2O)c1ccc(O)c(c1)-c1c(O)cc(O)cc1[C@H](C(=O)O)NC3=O)OCc1ccccc1 (some centres not stated)
EC50 [1]: 12 µM
EC50 (Mus musculus [2]): 11 µM
IC50 (CCRF-CEM): > 250 µM
MIC (Mus musculus [3]): > 100 µM
EC50 [4]: 8 µM

NC1Cc2ccc(c(Cl)c2)Oc2cc3cc(c2O)Oc2ccc(cc2Cl)C(O)C2NC(=O)C(NC(=O)C3NC(=O)C(c3cc(O)cc(Oc4cc(C5NC(=S)N(c6ccccc6)C5=O)ccc4O)c3)NC1=O)c1ccc(O)c(c1)-c1c(O)cc(O)cc1[C@H](C(=O)O)NC2=O (some centres not stated)
EC50 [1]: 15 µM
EC50 (Mus musculus [2]): 27 µM
IC50 (CCRF-CEM): > 250 µM
MIC (Mus musculus [3]): > 100 µM
EC50 [4]: 37 µM

NC1C(=O)NC2Cc3ccc(c(Cl)c3)Oc3cc4cc(c3O)Oc3ccc(cc3Cl)C(O)C(C(=O)O)NC(=O)C(c3ccc(O)c(-c5c(O)cc(O)cc5[C@@H](N)C(=O)O)c3)NC(=O)C4NC(=O)C(NC2=O)c2cc(O)cc(c2)Oc2cc1ccc2O (some centres not stated)
EC50 [1]: 22 µM
EC50 (Mus musculus [2]): 14 µM
IC50 (CCRF-CEM): > 250 µM
MIC (Mus musculus [3]): > 100 µM
EC50 [4]: 32 µM

O=C1NC2C(=O)NC3C(=O)NC4C(=O)NC(C(=O)N[C@@H](C(=O)O)c5cc(O)cc(O)c5-c5cc4ccc5O)C(O)c4ccc(c(Cl)c4)Oc4cc3cc(c4O)Oc3ccc(cc3Cl)CC1NC(=O)C(/N=C(\S)Nc1ccccc1)c1ccc(O)c(c1)Oc1cc(O)cc2c1 (some centres not stated)
EC50 [1]: 6 µM
EC50 (Mus musculus [2]): 7.5 µM
IC50 (CCRF-CEM): 220 µM
MIC (Mus musculus [3]): 100 µM (≈ 133 µg/mL)
EC50 [4]: 8 µM

CCCCCCCCCCNC(=O)[C@@H]1NC(=O)C2NC(=O)C(NC(=O)C3NC(=O)C4NC(=O)C(Cc5ccc(c(Cl)c5)Oc5cc3cc(c5O)Oc3ccc(cc3Cl)C2O)NC(=O)C(N)c2ccc(O)c(c2)Oc2cc(O)cc4c2)c2ccc(O)c(c2)-c2c(O)cc(O)cc21 (some centres not stated)
EC50 [1]: 2.6 µM
IC50 (CCRF-CEM): 21 µM
EC50 [4]: 5.8 µM

NC(=O)CC1NC(=O)C(N)C(O)c2ccc(c(Cl)c2)Oc2cc3cc(c2O)Oc2ccc(cc2)C(O)C2NC(=O)C(NC(=O)C3NC1=O)c1ccc(O)c(c1)-c1c(cc(O)c(CNC3C4CC5CC(C4)CC3C5)c1O)[C@H](C(=O)O)NC2=O (some centres not stated)
EC50 [1]: 22 µM
EC50 (Mus musculus [2]): 47 µM
IC50 (CCRF-CEM): > 250 µM
MIC (Mus musculus [3]): > 100 µM
EC50 [4]: 40 µM

NC1C(=O)NC2Cc3ccc(c(Cl)c3)Oc3cc4cc(c3O)Oc3ccc(cc3Cl)C(O)C3NC(=O)C(NC(=O)C4NC(=O)C(NC2=O)c2cc(O)cc(c2)Oc2cc1ccc2O)c1ccc(O)c(c1)-c1c(cc(O)c(CNC2C4CC5CC(C4)CC2C5)c1O)[C@H](C(=O)O)NC3=O (some centres not stated)
EC50 [1]: 25 µM
EC50 (Mus musculus [2]): 5.6 µM
IC50 (CCRF-CEM): > 250 µM
MIC (Mus musculus [3]): 100 µM (≈ 136 µg/mL)
EC50 [4]: 37 µM

CCCCc1ccc(CNC2C(Oc3c4cc5cc3Oc3ccc(cc3Cl)C(O)C3NC(=O)C(NC(=O)C5NC(=O)C5NC(=O)C(Cc6ccc(cc6)O4)NC(=O)C(NC)c4ccc(O)c(c4)Oc4cc(O)c(Cl)c5c4)c4ccc(O)c(c4)-c4c(cc(O)c(CN5CCN(Cc6ccc(-c7ccccc7)cc6)CC5)c4O)[C@H](C(=O)O)NC3=O)OC(C(=O)O)C(O)C2O)cc1 (some centres not stated)
EC50 [1]: 3.5 µM
EC50 (Mus musculus [2]): 6.9 µM
IC50 (CCRF-CEM): 81 µM
MIC (Mus musculus [3]): > 20 µM
EC50 [4]: 22 µM

CCCCCCCCCCCCCCCCCCNCc1c(O)cc2c(c1O)-c1cc(ccc1O)C1NC(=O)C3NC(=O)C4NC(=O)C(Cc5ccc(c(Cl)c5)Oc5cc3cc(c5O)Oc3ccc(cc3Cl)C(O)C(NC1=O)C(=O)N[C@H]2C(=O)NC)NC(=O)C(N)c1ccc(O)c(c1)Oc1cc(O)cc4c1 (some centres not stated)
EC50 [1]: 2.5 µM
EC50 (Mus musculus [2]): 4.7 µM
IC50 (CCRF-CEM): 60 µM
MIC (Mus musculus [3]): 100 µM (≈ 149 µg/mL)
EC50 [4]: 6 µM

CCCCCCCCCCCCCCCCCCNCc1c(O)cc2c(c1O)-c1cc(ccc1O)C1NC(=O)C3NC(=O)C4NC(=O)C(Cc5ccc(c(Cl)c5)Oc5cc3cc(c5O)Oc3ccc(cc3Cl)C(O)C(NC1=O)C(=O)N[C@H]2C(=O)O)NC(=O)C(N)c1ccc(O)c(c1)Oc1cc(O)cc4c1 (some centres not stated)
EC50 [1]: 4.5 µM
EC50 (Mus musculus [2]): 1.7 µM
IC50 (CCRF-CEM): 22 µM
MIC (Mus musculus [3]): 100 µM (≈ 148 µg/mL)
EC50 [4]: 7.8 µM

COC(=O)[C@@H]1NC(=O)C2NC(=O)C(NC(=O)C(NC(=O)OC(C)(C)C)c3cc(Oc4ccc(CC(NC(=O)OCc5ccccc5)C(=O)O)cc4Cl)c(O)c(c3)Oc3ccc(cc3Cl)C2O)c2ccc(O)c(c2)-c2c(O)cc(O)cc21 (some centres not stated)
EC50 [1]: 17 µM
EC50 (Mus musculus [2]): 87 µM
IC50 (CCRF-CEM): > 250 µM
MIC (Mus musculus [3]): > 100 µM
EC50 [4]: 17 µM
